From ChEMBL document CHEMBL2346559, “Optimization of benzoxazole-based inhibitors of Cryptosporidium parvum inosine 5'-monophosphate dehydrogenase” (J Med Chem, 2013)

Tests used:
Toxoplasma gondii [1] = assay: Antiparasitic activity against transgenic Toxoplasma gondii expressing Cryptosporidium parvum IMPDH; type: functional, organism-based
Summary of the method: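 Engineered T. gondii strain that depends on CpIMPDH for guanine nucleotide synthesis, run alongside the wild-type RH strain, whose native eukaryotic IMPDH also gauges host-cell cytotoxicity. Antiparasitic EC50 is the average of three independent determinations unless otherwise stated, with some values from two determinations.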

[2] = molecular target: Inosine-5'-monophosphate dehydrogenase 2 (Homo sapiens, UniProt P12268); assay: Inhibition of human IMPDH2
[3] = molecular target: T1, Inosine-5'-monophosphate dehydrogenase (Cryptosporidium parvum, UniProt Q8T6T2); assay: Inhibition of Cryptosporidium parvum N-terminal His6-tagged IMPDH-mediated NADH production expressed in Escherichia coli BL21(DE3) preincubated for 5 mins prior to substrate addition by fluorescence assay in presence of BSA
T1 sequence (Q8T6T2 whole entry): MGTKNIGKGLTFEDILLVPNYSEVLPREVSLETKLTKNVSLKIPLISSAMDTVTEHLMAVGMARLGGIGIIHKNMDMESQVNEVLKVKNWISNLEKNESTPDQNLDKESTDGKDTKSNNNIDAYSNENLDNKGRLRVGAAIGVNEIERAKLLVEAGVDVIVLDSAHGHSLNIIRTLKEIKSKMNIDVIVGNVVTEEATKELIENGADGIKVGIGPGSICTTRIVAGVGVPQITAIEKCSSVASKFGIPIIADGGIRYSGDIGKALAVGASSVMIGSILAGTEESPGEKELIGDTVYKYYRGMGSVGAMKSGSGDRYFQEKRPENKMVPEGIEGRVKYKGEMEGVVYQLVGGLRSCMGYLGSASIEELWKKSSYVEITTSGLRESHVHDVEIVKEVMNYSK
Summary of the method: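 Same CpIMPDH fluorescence assay (10 nM enzyme, 300 μM NAD, 150 μM IMP, pH 8.0 Tris buffer, 25 °C, 5 min inhibitor preincubation), run with 0.05% fatty-acid-free BSA added to gauge nonspecific protein binding. Quadruplicate points; IC50 averaged over three determinations.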

[4] = molecular target: T1, Inosine-5'-monophosphate dehydrogenase; assay: Inhibition of Cryptosporidium parvum N-terminal His6-tagged IMPDH-mediated NADH production expressed in Escherichia coli BL21(DE3) preincubated for 5 mins prior to substrate addition by fluorescence assay
[5] = molecular target: T2, Inosine-5'-monophosphate dehydrogenase (Cryptosporidium parvum) (UniProt Q8T6T2)
T2 sequence (whole entry): T1 sequence (Q8T6T2 whole entry)

[6] = molecular target: T2, Inosine-5'-monophosphate dehydrogenase (Cryptosporidium parvum); remark: listed apart in the source
[7] = Cytotoxicity against African green monkey COS cells after 3 days by Alamar blue assay; type: cell-based; conditions: chlorocebus aethiops, read-out: LD50
Summary of the method: (§1)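 Tested in parallel against HeLa, HEK293, COS and CHO cells. Viability was read as metabolic activity by alamarBlue and expressed as LD50.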

[8] = Cytotoxicity against CHO cells after 3 days by Alamar blue assay; type: cell-based, Cricetulus griseus; conditions: chinese hamster, read-out: LD50; summary of the method: as §1
[9] = Cytotoxicity against human HEK293 cells after 3 days by Alamar blue assay; type: cell-based; conditions: read-out: LD50; summary of the method: as §1
[10] = Cytotoxicity against human HeLa cells after 3 days by Alamar blue assay; type: cell-based; conditions: read-out: LD50; summary of the method: as §1
Liver [11] = assay: Half life in mouse liver microsomes by LC/MS/MS analysis; type: ADME, Microsome
Summary of the method: (§2)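 Incubation with mouse liver microsomes at 37 °C, with and without NADPH. Percent of compound remaining measured at several time points; half-life from a fit to first-order decay.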

Liver [12] = assay: Half life in mouse liver microsomes by LC/MS/MS analysis in presence of NADPH; type: ADME, Microsome; summary of the method: as §2
Toxoplasma gondii [13] = assay: Selectivity ratio of EC50 for wild-type Toxoplasma gondii to EC50 for Toxoplasma gondii expressing Cryptosporidium parvum IMPDH; type: functional
Toxoplasma gondii [14] = assay: Antiparasitic activity against wild-type Toxoplasma gondii expressing eukaryotic IMPDH; type: functional, organism-based

| Compound | EC50 (Toxoplasma gondii [1]) [nM] | IC50 [2] [nM] | IC50 [3] [nM] | IC50 [4] [nM] | Kis [5] [nM] | Kis [6] [nM] | CC50 at 72 h [7] [nM] | CC50 at 72 h [8] [nM] | CC50 at 72 h [9] [nM] | CC50 at 72 h [10] [nM] | t1/2 (Liver [11]) [min] | t1/2 (Liver [12]) [min] | Ratio EC50 (Toxoplasma gondii [13]) | EC50 (Toxoplasma gondii [14]) [nM] |
| --- | --- | --- | --- | --- | --- | --- | --- | --- | --- | --- | --- | --- | --- | --- |
| CC(Oc1ccc(Cl)cc1Cl)C(=O)Nc1ccc2oc(-c3ccncc3)nc2c1 (stereo not given) | 650 | > 5000 | 120 | 44 | 33 | 58 | – | – | – | – | – | – | – | – |
| C[C@H](Nc1cccc(Cl)c1Cl)C(=O)Nc1ccc2oc(-c3ccncc3)nc2c1 | – | > 5000 | – | 0.5 | – | – | > 50000 | > 50000 | > 50000 | > 50000 | 110 | 44 | – | – |
| C[C@H](Oc1cccc2ccccc12)C(=O)Nc1ccc2oc(-c3cncs3)nc2c1 | 300 | > 5000 | 4 | 2.7 | 0.9 | 1.6 | – | – | – | – | – | – | – | – |
| C[C@H](Oc1cccc(Cl)c1Cl)C(=O)Nc1cc(Cl)c2oc(-c3ccncc3)nc2c1 | – | > 5000 | 600 | 240 | 150 | 210 | – | – | – | – | – | – | – | – |
| C[C@@H](C(=O)Nc1ccc2oc(-c3ccncc3)nc2c1)c1ccccc1 | 400 | > 5000 | 28 | 22.3 | 40 | 100 | – | – | – | – | 130 | 43 | – | – |
| C[C@H](Oc1cccc(Cl)c1Cl)C(=O)Nc1ccc2nc(-c3ccncc3)oc2c1 | 20 | > 5000 | 4 | 0.6 | – | – | > 50000 | > 50000 | > 50000 | > 50000 | 9 | 10 | 150 | 3000 |
